Active and inactive are the calls of the source. The calls are words filed in the database; no cut-off is given here.

Test [1] relates to NCI-H128. The test is described as follows: Anticancer activity against human NCI-H128 cells assessed as reduction in cell viability measured after 72 hrs by celltiter-glo assay. The class given is functional, cell-based.
Test [2] can be described thus: Anticancer activity against mouse 518T2 cells assessed as reduction in cell viability measured after 72 hrs by celltiter-glo assay. The class given is functional, cell-based. The conditions noted are these: 518T2, 72 h. Summed up: (§1)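 Cells seeded in duplicate at 10,000 per well in DMEM with 5% FBS and incubated overnight. Compounds were then added as a 10-point dose response. After 72 h, viability was read by CellTiter-Glo luminescence, with the reagent diluted 1:1 in PBS/1% Triton-X. Values were normalized to DMSO-treated cells and IC50 was derived from curve fitting.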

For test [3], the system named is 518T2. Put plainly: Binding affinity to beta-tubulin in mouse 518T2 cells at 0.1 to 50 uM measured after 1.5 hrs using Alexa Fluor 532 dye by copper-mediated click reaction based SDS PAGE analysis. The class given is cell-based. As to conditions: dose microM 0.1-50, time 1.5 hrs. Summed up: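 Competition assay in 518T2 cells (1 million per well, DMEM with 5% FBS). Test analogs in DMSO were dispensed first at 100 nM to 50 μM and the cells plated onto them. The next day, alkyne probe (5 μM) was added for 1.5 h at 37 °C. Lysis was in 1% SDS HEPES buffer, followed by a click reaction with fluorescent azide, SDS-PAGE, and EC50 from displacement of the p50 band.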

The test system of test [4] is NCI-H2107. The test is described as follows: Anticancer activity against human NCI-H2107 cells assessed as reduction in cell viability measured after 72 hrs by celltiter-glo assay. The class given is functional, cell-based.
Test [5] concerns NCI-H889. The test is described as follows: Anticancer activity against human NCI-H889 cells assessed as reduction in cell viability measured after 72 hrs by celltiter-glo assay. The class given is functional, cell-based.
Test [6] is described as follows: Anticancer activity against mouse 319N1 cells assessed as reduction in cell viability measured after 72 hrs by celltiter-glo assay. The class given is functional, cell-based. As to conditions: 319N1, 72 h. Summed up:
as §1

Test [7] in a line: Anticancer activity against mouse 984NA cells assessed as reduction in cell viability measured after 72 hrs by celltiter-glo assay. The class given is functional, cell-based. Put shortly:
as §1

Regarding `O=C(c1ccc(Cl)c([N+](=O)[O-])c1)N1CCN(c2ccccc2)CC1`, the outcome in test [1], in test [4] and in test [5] was Active. Besides, the IC50 in test [2], in test [6] and in test [7] was 3.21 µM in each case. The “beta-tubulin binding (probe competition, active/inactive)” value in test [3] is “Active”.

The values above are taken from ChEMBL document CHEMBL4699638, “A Multipronged Approach Establishes Covalent Modification of β-Tubulin as the Mode of Action of Benzamide Anti-cancer Toxins” (J Med Chem, 2020).
